{"source": "ChEMBL document CHEMBL1123413", "about": "“Synthesis and biological evaluation of 1-(1,2-benzisothiazol-3-yl)- and (1,2-benzisoxazol-3-yl)piperazine derivatives as potential antipsychotic agents” (J Med Chem, 1986)", "key": {"Rattus norvegicus [1]": {"organism": "Rattus norvegicus", "assay": "Compound was tested for its ability to induce catalepsy in rats.", "type": "functional", "how_it_was_run": "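Catalepsy was induced in rats with orally dosed compound as a predictor of extrapyramidal liability. ED50 (mg/kg, po) with fiducial limits by Berkson's method.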"}, "[2]": {"target": "T1, Adrenergic receptor alpha-2 (Rattus norvegicus, UniProt P22086+P19328+P22909)", "T1 sequence (P22086 whole entry)": "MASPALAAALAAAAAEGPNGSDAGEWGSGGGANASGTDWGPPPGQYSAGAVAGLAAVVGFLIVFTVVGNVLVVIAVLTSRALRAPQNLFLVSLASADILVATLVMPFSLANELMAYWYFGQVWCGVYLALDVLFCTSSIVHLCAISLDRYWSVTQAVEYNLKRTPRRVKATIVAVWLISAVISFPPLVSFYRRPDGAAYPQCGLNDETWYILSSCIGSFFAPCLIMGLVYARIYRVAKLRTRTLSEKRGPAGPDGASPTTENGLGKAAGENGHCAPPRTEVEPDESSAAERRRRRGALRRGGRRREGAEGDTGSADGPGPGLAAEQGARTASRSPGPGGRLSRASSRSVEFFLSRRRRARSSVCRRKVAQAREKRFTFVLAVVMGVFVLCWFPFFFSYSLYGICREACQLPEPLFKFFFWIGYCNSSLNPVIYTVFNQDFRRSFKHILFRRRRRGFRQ", "T1 sequence (P19328 whole entry)": "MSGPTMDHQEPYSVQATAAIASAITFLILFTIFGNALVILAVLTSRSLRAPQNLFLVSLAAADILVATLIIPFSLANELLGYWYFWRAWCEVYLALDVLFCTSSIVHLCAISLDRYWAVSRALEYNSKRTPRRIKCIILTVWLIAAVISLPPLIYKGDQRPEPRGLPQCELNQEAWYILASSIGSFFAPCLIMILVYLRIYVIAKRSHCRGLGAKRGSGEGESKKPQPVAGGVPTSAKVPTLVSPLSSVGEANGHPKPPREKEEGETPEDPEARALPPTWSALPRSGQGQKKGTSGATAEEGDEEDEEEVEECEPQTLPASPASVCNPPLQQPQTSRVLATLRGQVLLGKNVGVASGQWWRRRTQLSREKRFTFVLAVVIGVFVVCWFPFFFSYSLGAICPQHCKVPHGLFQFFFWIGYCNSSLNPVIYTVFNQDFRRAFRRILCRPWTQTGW", "T1 sequence (P22909 whole entry)": "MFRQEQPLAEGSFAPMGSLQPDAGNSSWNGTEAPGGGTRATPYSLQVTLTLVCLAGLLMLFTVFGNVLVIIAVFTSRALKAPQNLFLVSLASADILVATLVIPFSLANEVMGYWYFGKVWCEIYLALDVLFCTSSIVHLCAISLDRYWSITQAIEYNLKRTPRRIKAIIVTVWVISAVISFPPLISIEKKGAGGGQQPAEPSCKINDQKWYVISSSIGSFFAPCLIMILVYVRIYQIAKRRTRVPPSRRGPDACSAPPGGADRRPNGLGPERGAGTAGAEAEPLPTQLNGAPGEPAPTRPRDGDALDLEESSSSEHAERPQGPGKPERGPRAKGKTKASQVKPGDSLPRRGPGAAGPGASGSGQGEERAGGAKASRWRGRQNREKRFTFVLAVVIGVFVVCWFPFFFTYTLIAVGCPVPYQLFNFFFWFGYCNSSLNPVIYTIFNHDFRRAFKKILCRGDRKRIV", "assay": "Binding affinity against alpha-2 adrenergic receptor was measured using radioligand ([3H]clonidine) binding assay", "type": "protein assay"}, "[3]": {"assay": "Binding affinity against Muscarinic acetylcholine receptor was measured using radioligand ([3H]QNB) binding assay"}, "Rattus norvegicus [4]": {"organism": "Rattus norvegicus", "assay": "Compound was tested for inhibition of conditioned avoidance response (CAR )", "type": "functional", "how_it_was_run": "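Rats trained to avoid an electric shock, test compound given orally, and block of the conditioned avoidance response scored. ED50 (mg/kg, po) with fiducial limits by the method of Berkson.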"}, "[5]": {"assay": "Binding affinity against imipramine receptor was measured using radioligand ([3H]-imipramine) binding assay", "design": "species or system Rattus norvegicus"}, "D(2) dopamine receptor": {"target": "D(2) dopamine receptor (Rattus norvegicus, UniProt P61169)", "sequence (P61169 whole entry)": "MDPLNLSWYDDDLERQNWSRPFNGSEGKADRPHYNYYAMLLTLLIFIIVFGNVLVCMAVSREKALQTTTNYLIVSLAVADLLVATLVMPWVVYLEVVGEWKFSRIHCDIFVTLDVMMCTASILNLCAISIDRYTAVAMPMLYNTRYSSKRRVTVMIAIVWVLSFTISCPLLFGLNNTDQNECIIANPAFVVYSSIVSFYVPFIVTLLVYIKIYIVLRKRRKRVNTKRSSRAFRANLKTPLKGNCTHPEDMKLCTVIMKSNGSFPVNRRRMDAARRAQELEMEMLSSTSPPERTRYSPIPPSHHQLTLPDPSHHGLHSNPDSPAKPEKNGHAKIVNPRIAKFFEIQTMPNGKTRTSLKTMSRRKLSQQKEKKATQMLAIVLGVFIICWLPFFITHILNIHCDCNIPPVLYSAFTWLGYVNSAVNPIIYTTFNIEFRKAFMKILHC", "assay": "In vitro affinity for rat striatal Dopamine receptor D2 labeled with [3H]spiperone"}, "[6]": {"assay": "Binding affinity against desipramine receptor was measured using radioligand ([3H]desipramine) binding assay", "design": "species or system Rattus norvegicus"}, "[7]": {"assay": "Lethal dose after administration in mouse", "type": "toxicity, organism-based", "details": "in vivo, read-out: ALD50"}}, "data": [{"smiles": "Cl.O=C1CC2(CCCC2)CC(=O)N1CCCCN1CCN(c2nsc3ccccc23)CC1", "note": "[TIOSPIRONE HYDROCHLORIDE]", "values": [{"measurement": "ED50", "setting": "Rattus norvegicus [1]", "result": 84.4, "unit": "mg/kg"}, {"measurement": "IC50", "setting": "[2]", "result": "> 1000", "unit": "nM"}, {"measurement": "IC50", "setting": "[3]", "result": "> 1000", "unit": "nM"}, {"measurement": "ED50", "setting": "Rattus norvegicus [4]", "result": 10.5, "unit": "mg/kg"}, {"measurement": "IC50", "setting": "[5]", "result": "> 1000", "unit": "nM"}, {"measurement": "IC50", "setting": "D(2) dopamine receptor", "result": 8, "unit": "nM"}, {"measurement": "IC50", "setting": "[6]", "result": "> 1000", "unit": "nM"}, {"measurement": "LD50", "setting": "[7]", "result": 1850, "unit": "mg/kg"}]}]}
